Reference: ChEMBL document CHEMBL3784969, “Pharmacokinetics of flutamide in patients with renal insufficiency” (Br J Clin Pharmacol, 1999)

Columns and labels:
Homo sapiens [1] = assay: Cmax in patient (3 patients) with renal insufficiency assessed as hydroxy flutamide at 250 mg, po administered as single dose by gas chromatography; assay type: ADME, organism-based; set-up: dose 250 mg, route oral; details: in vivo
Homo sapiens [2] = assay: Toxicity in patient with renal insufficiency assessed as dizziness at 250 mg, po administered as single dose; assay type: organism-based; details: in vivo
Outline: (§1)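 26 male subjects in groups by 24 h creatinine clearance (normalized to body surface area): >80, 50–80, 30–49, 5–29, <5 ml min−1 1.73 m−2 on haemodialysis. Given as two 125 mg capsules after a 10 h fast, continued 4 h post-dose. Prescription drugs withheld for the same period. Subjects confined 12 h pre-dose to 48 h post-dose, with adverse events compared across renal-function groups.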

[3] = Drug excretion in urine of patient (6 patients) with renal insufficiency assessed as hydroxy flutamide at 250 mg, po administered as single dose by gas chromatography; assay type: ADME, organism-based; details: human, in vivo
Outline: (§2)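 Males grouped by 24 h CLcr normalised to body surface area (>80, 50–80, 30–49, 5–29 ml min−1 1.73 m−2), fasted 10 h pre-dose and 4 h post-dose, given a single oral 250 mg flutamide dose. Plasma sampled 0–96 h; urine collected in blocks to 96 h. Flutamide and hydroxyflutamide measured by GC with electron-capture detection. Renal CL = Ae(0,96 h)/AUC(0,96 h); t1/2 = 0.693/λz.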

Homo sapiens [4] = assay: AUC in patient with renal insufficiency at 250 mg, po administered first dose followed by 14 days wash out period and administered second dose 4 hrs prior to hemodialysis measured during hemodialysis treatment by gas chromatography; assay type: ADME, organism-based; details: in vivo
Outline: (§3)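 Group V haemodialysis males (CLcr <5 ml min−1 1.73 m−2). Single oral 250 mg flutamide (two 125 mg capsules) right after HD; after 14-day washout, same dose 4 h before HD lasting 2–4 h. Venous samples to 48 h, arterial/venous during HD, dialysate in hourly blocks. GC with 63Ni electron-capture detection. CL(HD) = dialysate Ae(HD)/arterial AUC(HD); renal CL = Ae(0,48)/AUC(0,48 h).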

[5] = AUC (0 to 96 hrs) in patient (6 patients) with renal insufficiency at 250 mg, po administered as single dose 4 hrs prior to hemodialysis treatment measured at starting time of dialysis and post dialysis treatment by gas chromatography; assay type: ADME, organism-based; set-up: dose 250 mg, time < 96 hr, route oral; details: human, in vivo
[6] = AUClast in patient (6 patients) with renal insufficiency at 250 mg, po administered as single dose by gas chromatography; assay type: ADME, organism-based; set-up: dose 250 mg, time 0 - last, route oral; details: human, in vivo
[7] = Renal clearance in patient (7 patients) with renal insufficiency at 250 mg, po administered as single dose by gas chromatography; assay type: ADME, organism-based, Kidney; details: human, in vivo; outline: as §2
[8] = Drug excretion in urine of patient (7 patients) with renal insufficiency assessed as hydroxy flutamide at 250 mg, po administered as single dose by gas chromatography; assay type: ADME, organism-based; details: human, in vivo; outline: as §2
Homo sapiens [9] = assay: Final time point in terminal phase in patient (4 patients) with renal insufficiency at 250 mg, po administered as single dose by gas chromatography; assay type: ADME, organism-based; details: in vivo; outline: as §2
Homo sapiens [10] = assay: Final time point in terminal phase in patient (3 patients) with renal insufficiency assessed as hydroxy flutamide at 250 mg, po administered as single dose by gas chromatography; assay type: ADME, organism-based; details: in vivo; outline: as §2
[11] = Tmax in patient (3 patients) with renal insufficiency at 250 mg, po administered as single dose by gas chromatography; assay type: ADME, organism-based; details: human, in vivo; outline: as §2
Homo sapiens [12] = assay: AUClast in patient (6 patients) with renal insufficiency at 250 mg, po assessed as hydroxy flutamide administered as single dose by gas chromatography; assay type: ADME, organism-based; set-up: dose 250 mg, time 0 - last, route oral; details: in vivo
[13] = Elimination rate constant in patient with renal insufficiency at 250 mg, po administered first dose followed by 14 days wash out period and administered second dose 4 hrs prior to hemodialysis measured during hemodialysis treatment by gas chromatography; assay type: ADME, organism-based; details: human, in vivo; outline: as §3
Homo sapiens [14] = assay: AUC (0 to 96 hrs) in patient (6 patients) with renal insufficiency assessed as hydroxy flutamide at 250 mg, po administered as single dose 4 hrs prior to hemodialysis treatment measured at starting time of dialysis and post dialysis treatment by gas chromatography; assay type: ADME, organism-based; set-up: time < 96 hr, dose 250 mg, route oral; details: in vivo
[15] = Drug excretion in urine of patient (6 patients) with renal insufficiency at 250 mg, po administered as single dose 4 hrs prior to hemodialysis treatment measured at starting time of dialysis and post dialysis treatment by gas chromatography; assay type: ADME, organism-based; details: human, in vivo; outline: as §3
Homo sapiens [16] = assay: Final time point in terminal phase in patient (4 patients) with renal insufficiency assessed as hydroxy flutamide at 250 mg, po administered as single dose by gas chromatography; assay type: ADME, organism-based; details: in vivo; outline: as §2
Homo sapiens [17] = assay: Terminal half life in patient (4 patients) with renal insufficiency assessed as hydroxy flutamide at 250 mg, po administered as single dose by gas chromatography; assay type: ADME, organism-based; details: in vivo; outline: as §2
[18] = Cmax in patient (3 patients) with renal insufficiency at 250 mg, po administered as single dose by gas chromatography; assay type: ADME, organism-based; set-up: dose 250 mg, route oral; details: human, in vivo
[19] = AUC (0 to 24 hrs) in patient (7 patients) with renal insufficiency at 250 mg, po administered as single dose by gas chromatography; assay type: ADME, organism-based; set-up: dose 250 mg, time < 24 hr, route oral; details: human, in vivo
[20] = Tmax in patient (6 patients) with renal insufficiency at 250 mg, po administered as single dose 4 hrs prior to hemodialysis treatment measured at starting time of dialysis and post dialysis treatment by gas chromatography; assay type: ADME, organism-based; details: human, in vivo; outline: as §3
Homo sapiens [21] = assay: Toxicity in patient with renal insufficiency assessed as headache at 250 mg, po administered as single dose; assay type: organism-based; details: in vivo; outline: as §1
Homo sapiens [22] = assay: AUC (0 to 24 hrs) in patient (4 patients) with renal insufficiency assessed as hydroxy flutamide at 250 mg, po administered as single dose by gas chromatography; assay type: ADME, organism-based; set-up: dose 250 mg, time < 24 hr, route oral; details: in vivo
Homo sapiens [23] = assay: Toxicity in patient with renal insufficiency assessed as level of lactic dehydrogenase at 250 mg, po administered as single dose (reference value: 85 to 220 IU/l); assay type: organism-based; details: in vivo
Outline: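 Male subjects were grouped by creatinine clearance: normal renal function, graded impairment, or chronic haemodialysis. Each received a single oral dose as two 125 mg capsules while fasted. Serum lactic dehydrogenase was measured pre-dose and at follow-up and read against the 85–220 IU l−1 normal range.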

[24] = AUClast in patient (6 patients) with renal insufficiency at 250 mg, po administered as single dose 4 hrs prior to hemodialysis treatment measured at starting time of dialysis and post dialysis treatment by gas chromatography; assay type: ADME, organism-based; set-up: dose 250 mg, route oral, time 0 - last; details: human, in vivo
[25] = AUC (0 to 96 hrs) in patient (4 patients) with renal insufficiency at 250 mg, po administered as single dose by gas chromatography; assay type: ADME, organism-based; set-up: time < 96 hr, dose 250 mg, route oral; details: human, in vivo
Homo sapiens [26] = assay: AUC (0 to 96 hrs) in patient (6 patients) with renal insufficiency at 250 mg, po assessed as hydroxy flutamide administered as single dose by gas chromatography; assay type: ADME, organism-based; set-up: dose 250 mg, time < 96 hr, route oral; details: in vivo
[27] = Renal clearance in patient (4 patients) with renal insufficiency at 250 mg, po administered as single dose by gas chromatography; assay type: ADME, organism-based, Kidney; details: human, in vivo; outline: as §2
Homo sapiens [28] = assay: AUC (0 to 96 hrs) in patient (3 patients) with renal insufficiency at 250 mg, po assessed as hydroxy flutamide administered as single dose by gas chromatography; assay type: ADME, organism-based; set-up: dose 250 mg, time < 96 hr, route oral; details: in vivo
Homo sapiens [29] = assay: Toxicity in patient with renal insufficiency assessed as fatigue at 250 mg, po administered as single dose; assay type: organism-based; details: in vivo; outline: as §1
[30] = AUClast in patient (7 patients) with renal insufficiency at 250 mg, po administered as single dose by gas chromatography; assay type: ADME, organism-based; set-up: dose 250 mg, time 0 - last, route oral; details: human, in vivo
Homo sapiens [31] = assay: Final time point in terminal phase in patient (3 patients) with renal insufficiency at 250 mg, po administered as single dose by gas chromatography; assay type: ADME, organism-based; details: in vivo; outline: as §2

SMILES: CC(C)C(=O)Nc1ccc([N+](=O)[O-])c(C(F)(F)F)c1 [FLUTAMIDE]
- Cmax (Homo sapiens [1]): 902 ng/mL
- Activity (Homo sapiens [2]): 15%
- Drug excretion [3]: 118.3 µg
- AUC (Homo sapiens [4]): 907.6 ng·h/mL
- AUC(0-t) at 96 h [5]: 217 ng·h/mL
- AUC(0-t) [6]: 75.8 ng·h/mL
- CL renal [7]: 22.8 mL/min
- Drug excretion [8]: 88.3 µg
- Time (Homo sapiens [9]): 5 h
- Time (Homo sapiens [10]): 52 h
- Tmax [11]: 2 h
- AUClast (Homo sapiens [12]): 5476 ng·h/mL
- k el [13]: 5.56e-05 s⁻¹
- AUC (Homo sapiens [14]): 5963 ng·h/mL
- Drug excretion [15]: 0 µg
- Time (Homo sapiens [16]): 56 h
- beta t1/2 (Homo sapiens [17]): 9 h
- Cmax [18]: 41 ng/mL
- AUC(0-t) at 24 h [19]: 59.8 ng·h/mL
- Tmax [20]: 1 h
- Activity (Homo sapiens [21]): 12%
- AUC (Homo sapiens [22]): 5821 ng·h/mL
- Activity (Homo sapiens [23]): 144 IU/L
- AUC(0-t) at 4 h [24]: 179 ng·h/mL
- AUC(0-t) at 96 h [25]: 107 ng·h/mL
- AUC (Homo sapiens [26]): 5527 ng·h/mL
- CL renal [27]: 4 mL/min
- AUC (Homo sapiens [28]): 6907 ng·h/mL
- Activity (Homo sapiens [29]): 12%
- AUC(0-t) [30]: 32.5 ng·h/mL
- Time (Homo sapiens [31]): 6 h
